Structures are written as SMILES. Active and inactive are the calls of the source. No cut-off for these calls is given here.

The test system of assay [1] is Rattus norvegicus. The assay is described as follows: In vivo anti-hyperglycaemic activity of compound in rat sucrose(100 mg/kg, oral gavage) loaded model (SLM) at 100 mg/kg dose; NA = not active. More on the design: dose 100 mg/kg. Format: functional, organism-based. In a few lines:
(§1)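 Overnight-fasted male Sprague–Dawley rats, five per group, were bled at baseline and then given the compound at 100 mg/kg by oral gavage. Sucrose (10 gm/kg) was loaded 30 min later. Blood glucose was taken at 30, 60, 90 and 120 min after the load, and % fall was calculated by the AUC method. Values are means of three experiments.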

The subject of assay [2] is Rattus norvegicus. The assay is described as follows: In vivo anti-hyperglycaemic activity of compound in rat sucrose(100 mg/kg, oral gavage) loaded model (SLM) at 100 mg/kg dose. In kind it is functional. In a few lines: as §1
Assay [3] relates to Rattus norvegicus. The assay is described as follows: In vivo anti-hyperglycaemic activity of compound in rat streptozotocin(60 mg/kg, ip) model (STZ) at 100 mg/kg dose.

Turning to `Cc1[nH]c(-c2ccccc2)c(-c2ccccc2)c1-c1ccccc1F`, in the assay with Rattus norvegicus [1], the Blood sugar lowering result is “inactive”.

In the case of `COc1ccc(-c2c(C)[nH]c(-c3ccccc3)c2-c2ccccc2)c(OC)c1`, the Blood sugar lowering with Rattus norvegicus [2] amounted to 20.3%.

For `COc1ccc(-c2[nH]c(C)c(-c3ccc(F)cc3)c2-c2ccc(OC)cc2)cc1`, in the assay on Rattus norvegicus [2], the Blood sugar lowering is reported as 14.7%.

For the molecule `Cc1[nH]c(-c2ccc(Cl)cc2)c(-c2ccc(Cl)cc2)c1-c1ccc(F)cc1`, in the assay with Rattus norvegicus [1], the Blood sugar lowering result was “inactive”.

Turning to `COc1ccc(-c2c(C)[nH]c(-c3ccccc3)c2-c2ccccc2)cc1OC`, the Blood sugar lowering is 27.8% with Rattus norvegicus [2] and 28.6% in the assay on Rattus norvegicus [3].

`c1ccc(-c2nc(-c3ccccc3)c(-c3ccccc3)nc2-c2ccccc2)cc1` returned a Blood sugar lowering in the assay on Rattus norvegicus [2] of 21.9%.

With `Cc1[nH]c(-c2ccc(Cl)cc2)c(-c2ccc(Cl)cc2)c1-c1ccccc1F`, in the assay on Rattus norvegicus [1], the Blood sugar lowering entry is “inactive”.

For the molecule `Cc1[nH]c(-c2ccccc2)c(-c2ccccc2)c1-c1cccc(C(F)(F)F)c1`, the Blood sugar lowering with Rattus norvegicus [2] worked out at 40.8%; in the assay on Rattus norvegicus [3], 25.1%.

Regarding `Cc1[nH]c(-c2ccccc2)c(-c2ccccc2)c1-c1ccc(F)cc1`, the Blood sugar lowering in the assay with Rattus norvegicus [2] came out at 49.7%; in the assay with Rattus norvegicus [3] it was 34.7%.

Consider `Cc1[nH]c(-c2cccc(Cl)c2)c(-c2cccc(Cl)c2)c1-c1ccc(F)cc1`, for which the Blood sugar lowering result in the assay with Rattus norvegicus [1] is “inactive”.

These data come from ChEMBL document CHEMBL1147580, “Antihyperglycemic activity of 2-methyl-3,4,5-triaryl-1H-pyrroles in SLM and STZ models” (2004).
